Data as given in ChEMBL document CHEMBL1773023, “Potent and selective phosphopeptide mimetic prodrugs targeted to the Src homology 2 (SH2) domain of signal transducer and activator of transcription 3” (J Med Chem, 2011).
Activity calls are given as the source filed them. The calls are words filed in the database; no cut-off is given here.

Tests used:
[1] = target: T1, Signal transducer and activator of transcription 3 (Homo sapiens, UniProt P40763); test: Binding affinity to SH2 domain of Stat3 by fluorescence polarization assay
T1 sequence (P40763 whole entry, the tested form may be a part): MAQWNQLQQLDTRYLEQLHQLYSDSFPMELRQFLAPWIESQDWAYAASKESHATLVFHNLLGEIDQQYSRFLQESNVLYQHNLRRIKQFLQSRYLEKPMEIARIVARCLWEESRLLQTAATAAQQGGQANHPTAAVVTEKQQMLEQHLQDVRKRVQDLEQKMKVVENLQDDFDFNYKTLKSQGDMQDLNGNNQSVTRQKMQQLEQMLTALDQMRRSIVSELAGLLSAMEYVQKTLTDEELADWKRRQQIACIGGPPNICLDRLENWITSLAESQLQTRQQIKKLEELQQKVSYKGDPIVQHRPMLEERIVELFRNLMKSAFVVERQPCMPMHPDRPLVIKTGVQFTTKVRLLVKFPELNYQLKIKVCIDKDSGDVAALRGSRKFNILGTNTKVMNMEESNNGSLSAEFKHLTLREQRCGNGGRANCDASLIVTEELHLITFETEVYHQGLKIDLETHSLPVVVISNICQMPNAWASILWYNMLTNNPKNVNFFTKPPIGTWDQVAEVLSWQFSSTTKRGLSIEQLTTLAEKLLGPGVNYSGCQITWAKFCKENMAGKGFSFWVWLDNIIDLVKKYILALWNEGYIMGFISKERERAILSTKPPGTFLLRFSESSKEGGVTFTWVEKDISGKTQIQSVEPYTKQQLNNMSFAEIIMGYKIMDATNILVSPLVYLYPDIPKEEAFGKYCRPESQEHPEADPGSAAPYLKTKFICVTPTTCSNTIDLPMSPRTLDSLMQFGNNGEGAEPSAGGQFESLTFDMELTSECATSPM
Procedure, shortened: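 Recombinant Stat3, expressed and purified, tested against phosphopeptides and peptidomimetics in a fluorescence polarization competition assay. Affinity is reported as an inhibition constant (K_I).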

[2] = target: T1, Signal transducer and activator of transcription 3; test: Inhibition of SH2 domain of Stat3 constitutive phosphorylation at Tyr705 in human MDA-MB-468 cells after 2 hrs by Western blotting; assay type: cell-based
Procedure, shortened: (§1)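 MDA-MB-468 cells (4×10^5/well, DMEM 10% FCS, overnight) given prodrug from freshly made 10 mM DMSO stock for 2 h. Lysates in Hepes pH 7.4 Triton buffer with phosphatase/protease inhibitors; 12 μg protein on 8% SDS-PAGE, PVDF, probed for pStat3 Y705 by ECL, then stripped and reprobed for total Stat3.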

[3] = target: T1, Signal transducer and activator of transcription 3; test: Inhibition of SH2 domain of Stat3 constitutive phosphorylation at Tyr705 in human MDA-MB-468 cells at 0.5 uM after 2 hrs by Western blotting; assay type: cell-based; procedure, shortened: as §1
[4] = target: T1, Signal transducer and activator of transcription 3; test: Inhibition of SH2 domain of Stat3 constitutive phosphorylation at Tyr705 in human MDA-MB-468 cells at 0.1 uM after 2 hrs by Western blotting; assay type: cell-based; procedure, shortened: as §1

Row | SMILES | Ki [1] [nM] | further results
1 | C/C(=C\C(=O)N[C@@H](CC(C)C)C(=O)N1CCC[C@H]1C(=O)N[C@@H](CCC(N)=O)C(=O)NCc1ccccc1)c1ccc(OP(=O)(O)O)cc1 | 66 | –
2 | C/C(=C\C(=O)N[C@H]1CCc2cccc3c2N(C1=O)[C@H](C(=O)NCCOC(N)=O)C3)c1ccc(OP(=O)(O)O)cc1 | 188 | –
3 | C/C(=C\C(=O)N[C@H]1CCc2cccc3c2N(C1=O)[C@H](C(=O)N[C@@H](CCC(N)=O)C(=O)NCc1ccccc1)C3)c1ccc(C(F)(F)P(=O)(OCOC(=O)C(C)(C)C)OCOC(=O)C(C)(C)C)cc1 | – | inhibition [2]: Dose-dependent effect
4 | C/C(=C\C(=O)N[C@@H](CC(C)C)C(=O)N1C[C@H]2C[C@H]2[C@H]1C(=O)NCCOC(N)=O)c1ccc(OP(=O)(O)O)cc1 | 193 | –
5 | CC(C)(C)C(=O)OCOP(=O)(OCOC(=O)C(C)(C)C)C(F)(F)c1ccc(/C=C/C(=O)N[C@H]2CCc3cccc4c3N(C2=O)[C@H](C(=O)N[C@@H](CCC(N)=O)C(=O)NCc2ccccc2)C4)cc1 | – | inhibition [2]: Dose-dependent effect
6 | CCCC[C@H](NC(=O)/C=C(\C)c1ccc(OP(=O)(O)O)cc1)C(=O)N1C[C@H]2C[C@H]2[C@H]1C(=O)NCCOC(N)=O | 114 | –
7 | CCCC[C@H](NC(=O)/C=C(\C)c1ccc(OP(=O)(O)O)cc1)C(=O)N1C[C@H]2C[C@H]2[C@H]1C(=O)N[C@@H](CCC(N)=O)C(=O)NCc1ccccc1 | 33 | –
8 | C/C(=C\C(=O)N[C@@H](CC(C)C)C(=O)N1C[C@H]2C[C@H]2[C@H]1C(=O)N[C@@H](CCC(N)=O)C(=O)NCc1ccccc1)c1ccc(OP(=O)(O)O)cc1 | 43 | –
9 | C/C(=C\C(=O)N[C@@H](CC(C)C)C(=O)N1C[C@H]2C[C@H]2[C@H]1C(=O)N[C@H](C)CCC(N)=O)c1ccc(OP(=O)(O)O)cc1 | 83 | –
10 | C/C(=C\C(=O)N[C@@H](CC(C)C)C(=O)N1C[C@H]2C[C@H]2[C@H]1C(=O)NCCNC(N)=O)c1ccc(OP(=O)(O)O)cc1 | 39 | –
11 | C[C@H](CCC(N)=O)NC(=O)[C@@H]1Cc2cccc3c2N1C(=O)[C@@H](NC(=O)/C=C/c1ccc(C(F)(F)P(=O)(OCOC(=O)C(C)(C)C)OCOC(=O)C(C)(C)C)cc1)CC3 | – | inhibition [3]: Active; inhibition [4]: Active
